Measurements from ChEMBL document CHEMBL4118229, “lH-Pyrazolo[3,4-b]quinolin-3-amine derivatives inhibit growth of colon cancer cells via apoptosis and sub G1 cell cycle arrest” (Bioorg Med Chem Lett, 2018).
The source made the active and inactive calls. The calls are words filed in the database; no cut-off is given here.

Columns and labels:
DU-145 = experiment: Antiproliferative activity against human DU145 cells by MTT assay; format: functional, cell-based
MDA-MB-231 = experiment: Antiproliferative activity against human MDA-MB-231 cells by MTT assay; format: functional, cell-based
MCF7 = experiment: Antiproliferative activity against human MCF7 cells by MTT assay; format: functional, cell-based
PC-3 = experiment: Antiproliferative activity against human PC3 cells by MTT assay; format: functional, cell-based
LN-229 = experiment: Antiproliferative activity against human LN229 cells by MTT assay; format: functional, cell-based
A2780 = experiment: Antiproliferative activity against human A2780 cells by MTT assay; format: functional, cell-based
HCT-116 [1] = experiment: Antiproliferative activity against human HCT116 cells by MTT assay; format: functional, cell-based
HCT-15 [2] = experiment: Antiproliferative activity against human HCT15 cells by MTT assay; format: functional, cell-based
HT-29 = experiment: Antiproliferative activity against human HT-29 cells by MTT assay; format: functional, cell-based
LoVo [3] = experiment: Antiproliferative activity against human LoVo cells by MTT assay; format: functional, cell-based
HEK293 [4] = experiment: Antiproliferative activity against human HEK293 cells by MTT assay; format: cell-based
HCT-116 [5] = experiment: Cytotoxicity against human HCT116 cells assessed as cell confluence at 10 to 30 uM up to 72 hrs (reference value: 60%); format: functional
HCT-116 [6] = experiment: Cytotoxicity against human HCT116 cells assessed as reduction in cell confluence at 10 to 30 uM after 20 hrs; format: functional, cell-based
HCT-116 [7] = experiment: Inhibition of colony formation in human HCT116 cells assessed as decrease in colony size at 5 to 20 uM; format: functional, cell-based
In short: (§1)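 HCT116 colony formation assay with 5, 10 or 20 μM, or vehicle. Colony number, density and size recorded. Three independent repeats.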

HCT-116 [8] = experiment: Inhibition of colony formation in human HCT116 cells assessed as decrease in reduction in mean colony formation rate at 5 to 20 uM; format: functional, cell-based; in short: as §1
HCT-116 [9] = experiment: Cell cycle arrest in human HCT116 cells assessed as G1 phase accumulation at 5 uM after 24 hrs by propidium iodide staining-based flow cytometric analysis (reference value: 78.7%); format: functional
HCT-116 [10] = experiment: Cell cycle arrest in human HCT116 cells assessed as S phase accumulation at 5 uM after 24 hrs by propidium iodide staining-based flow cytometric analysis (reference value: 9.18%); format: functional
HCT-116 [11] = experiment: Cell cycle arrest in human HCT116 cells assessed as G2 phase accumulation at 5 uM after 24 hrs by propidium iodide staining-based flow cytometric analysis (reference value: 7.56%); format: functional
HCT-116 [12] = experiment: Cell cycle arrest in human HCT116 cells assessed as G1 phase accumulation at 10 uM after 24 hrs by propidium iodide staining-based flow cytometric analysis (reference value: 78.7%); format: functional
HCT-116 [13] = experiment: Cell cycle arrest in human HCT116 cells assessed as S phase accumulation at 10 uM after 24 hrs by propidium iodide staining-based flow cytometric analysis (reference value: 9.18%); format: functional
HCT-116 [14] = experiment: Cell cycle arrest in human HCT116 cells assessed as G2 phase accumulation at 10 uM after 24 hrs by propidium iodide staining-based flow cytometric analysis (reference value: 7.56%); format: functional
HCT-116 [15] = experiment: Cell cycle arrest in human HCT116 cells assessed as G1 phase accumulation at 20 uM after 24 hrs by propidium iodide staining-based flow cytometric analysis (reference value: 78.7%); format: functional
HCT-116 [16] = experiment: Cell cycle arrest in human HCT116 cells assessed as S phase accumulation at 20 uM after 24 hrs by propidium iodide staining-based flow cytometric analysis (reference value: 9.18%); format: functional
HCT-116 [17] = experiment: Cell cycle arrest in human HCT116 cells assessed as G2 phase accumulation at 20 uM after 24 hrs by propidium iodide staining-based flow cytometric analysis (reference value: 7.56%); format: functional
HCT-116 [18] = experiment: Cell cycle arrest in human HCT116 cells assessed as sub G1 phase accumulation after 24 hrs by propidium iodide staining-based flow cytometric analysis; format: functional
HCT-116 [19] = experiment: Induction of apoptosis in human HCT116 cells assessed as viable cells at 5 uM after 24 hrs by Alexa Fluor 488 Annexin V/MitoTracker red staining-based flow cytometric analysis (reference value: 92.5%); format: functional; details: HCT-116, 24 h, read-out: Activity
HCT-116 [20] = experiment: Induction of apoptosis in human HCT116 cells assessed as apoptotic cells at 5 uM after 24 hrs by Alexa Fluor 488 Annexin V/MitoTracker red staining-based flow cytometric analysis (reference value: 7.48%); format: functional
HCT-116 [21] = experiment: Induction of apoptosis in human HCT116 cells assessed as viable cells at 10 uM after 24 hrs by Alexa Fluor 488 Annexin V/MitoTracker red staining-based flow cytometric analysis (reference value: 92.5%); format: functional; details: HCT-116, 24 h, read-out: Activity
HCT-116 [22] = experiment: Induction of apoptosis in human HCT116 cells assessed as apoptotic cells at 10 uM after 24 hrs by Alexa Fluor 488 Annexin V/MitoTracker red staining-based flow cytometric analysis (reference value: 7.48%); format: functional
HCT-116 [23] = experiment: Induction of apoptosis in human HCT116 cells assessed as viable cells at 20 uM after 24 hrs by Alexa Fluor 488 Annexin V/MitoTracker red staining-based flow cytometric analysis (reference value: 92.5%); format: functional; details: HCT-116, 24 h, read-out: Activity
HCT-116 [24] = experiment: Induction of apoptosis in human HCT116 cells assessed as apoptotic cells at 20 uM after 24 hrs by Alexa Fluor 488 Annexin V/MitoTracker red staining-based flow cytometric analysis (reference value: 7.48%); format: functional
HCT-116 [25] = experiment: Induction of apoptosis in human HCT116 cells assessed as viable cells at 30 uM after 24 hrs by Alexa Fluor 488 Annexin V/MitoTracker red staining-based flow cytometric analysis (reference value: 92.5%); format: functional; details: HCT-116, 24 h, read-out: Activity
HCT-116 [26] = experiment: Induction of apoptosis in human HCT116 cells assessed as apoptotic cells at 30 uM after 24 hrs by Alexa Fluor 488 Annexin V/MitoTracker red staining-based flow cytometric analysis (reference value: 7.48%); format: functional
HCT-116 [27] = experiment: Induction of apoptosis in human HCT116 cells assessed as nuclear condensation at 5 to 10 uM after 24 hrs by DAPI staining-based fluorescent microscopic analysis; format: functional, cell-based
In short: (§2)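 HCT116 cells given 5 or 10 μM, or vehicle, for 24 or 48 h. Cells fixed and stained with DAPI. Condensed and fragmented nuclei assessed by fluorescence microscopy at 40X.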

HCT-116 [28] = experiment: Induction of apoptosis in human HCT116 cells assessed as nuclear fragmentation at 5 to 10 uM after 24 hrs by DAPI staining-based fluorescent microscopic analysis; format: functional, cell-based; in short: as §2
HCT-116 [29] = experiment: Induction of apoptosis in human HCT116 cells assessed as chromatin condensation at 5 to 10 uM after 48 hrs by DAPI staining-based fluorescent microscopic analysis; format: functional, cell-based; in short: as §2
HCT-116 [30] = experiment: Cell cycle arrest in human HCT116 cells assessed as subG1 phase accumulation at 5 uM after 24 hrs by propidium iodide staining-based flow cytometric analysis (reference value: 3.81%); format: functional
HCT-116 [31] = experiment: Cell cycle arrest in human HCT116 cells assessed as subG1 phase accumulation at 10 uM after 24 hrs by propidium iodide staining-based flow cytometric analysis (reference value: 3.81%); format: functional
HCT-116 [32] = experiment: Cell cycle arrest in human HCT116 cells assessed as subG1 phase accumulation at 20 uM after 24 hrs by propidium iodide staining-based flow cytometric analysis (reference value: 3.81%); format: functional
HCT-116 [33] = experiment: Induction of apoptosis in human HCT116 cells after 24 hrs by Alexa Fluor 488 Annexin V/MitoTracker red staining-based flow cytometric analysis; format: functional, cell-based
LoVo [34] = experiment: Cytotoxicity against human LoVo cells at 1 to 30 uM incubated for 72 hrs by inverted microscopy
HCT-15 [35] = experiment: Cytotoxicity against human HCT15 cells at 1 to 30 uM incubated for 72 hrs by inverted microscopy
HCT-116 [36] = experiment: Cytotoxicity against human HCT116 cells at 1 to 30 uM incubated for 72 hrs by inverted microscopy
HEK293 [37] = experiment: Cytotoxicity against human HEK293 cells at 1 to 30 uM incubated for 72 hrs by inverted microscopy; details: hek293, 72 h

COc1ccc2cc3c(N)n[nH]c3nc2c1 gave an IC50 (DU-145) of 53.4 µM, an IC50 (MDA-MB-231) of 50.6 µM and an IC50 (MCF7) of 59.2 µM. It also gave an IC50 (PC-3) of 87.1 µM, an IC50 (LN-229) of 7.8 µM and an IC50 (A2780) of 56.6 µM. The IC50 (HCT-116 [1]) was 2.3 µM, the IC50 (HCT-15 [2]) was 9.6 µM and the IC50 (HT-29) was 3.9 µM. The IC50 (LoVo [3]) was 10.2 µM, the IC50 (HEK293 [4]) was 45.8 µM and the Activity (HCT-116 [5]) was “<=20%”. The Activity (HCT-116 [6]) was “Active”, the inhibition (HCT-116 [7]) was “Active” and the inhibition (HCT-116 [8]) was “Active”. For the same compound, the Activity (HCT-116 [9]) was 59.3%, the Activity (HCT-116 [10]) was 14.5% and the Activity (HCT-116 [11]) was 1.37%. The Activity (HCT-116 [12]) was 45.9%, the Activity (HCT-116 [13]) was 15.1% and the Activity (HCT-116 [14]) was 5.3%. For the same compound, the Activity (HCT-116 [15]) was 33.5%, the Activity (HCT-116 [16]) was 7.99% and the Activity (HCT-116 [17]) was 0.6%. For the same compound, the Activity (HCT-116 [18]) was “Dose-dependent effect”, the viability at 5 µM (HCT-116 [19]) was 77% and the Activity (HCT-116 [20]) was 22.9%. It also gave a viability at 10 µM (HCT-116 [21]) of 68.1%, an Activity (HCT-116 [22]) of 31.8% and a viability at 20 µM (HCT-116 [23]) of 66%. For the same compound, the Activity (HCT-116 [24]) was 34%, the viability at 30 µM (HCT-116 [25]) was 46.7% and the Activity (HCT-116 [26]) was 53.3%. The Activity (HCT-116 [27]) was “Active”, the Activity (HCT-116 [28]) was “Active” and the Activity (HCT-116 [29]) was “Active”. It also gave an Activity (HCT-116 [30]) of 22.4%, an Activity (HCT-116 [31]) of 32% and an Activity (HCT-116 [32]) of 55.9%. For the same compound, the Activity (HCT-116 [33]) was “Dose-dependent effect”, the Activity (LoVo [34]) was “Active” and the Activity (HCT-15 [35]) was “Active”. The Activity (HCT-116 [36]) was “Active” and the Activity (HEK293 [37]) was “Non-Toxic”.

With Nc1n[nH]c2nc3cc(Cl)ccc3cc12 the IC50 (DU-145) was > 100 µM, the IC50 (MDA-MB-231) was 89.9 µM and the IC50 (MCF7) was > 100 µM. The IC50 (PC-3) was > 100 µM, the IC50 (LN-229) was 58.6 µM and the IC50 (A2780) was 59.9 µM. The IC50 (HCT-116 [1]) was 56.6 µM, the IC50 (HCT-15 [2]) was 44.8 µM and the IC50 (HT-29) was 42.3 µM. For the same compound, the IC50 (LoVo [3]) was 77.5 µM and the IC50 (HEK293 [4]) was 36.6 µM.

For COc1ccc2nc3[nH]nc(N)c3cc2c1, the IC50 (DU-145) was 76.5 µM, the IC50 (MDA-MB-231) was 62.3 µM and the IC50 (MCF7) was 49.5 µM. The IC50 (PC-3) was > 100 µM, the IC50 (LN-229) was 93.7 µM and the IC50 (A2780) was 35.8 µM. It also gave an IC50 (HCT-116 [1]) of 57 µM, an IC50 (HCT-15 [2]) of 69.3 µM and an IC50 (HT-29) of 85.2 µM. For the same compound, the IC50 (LoVo [3]) was 55.6 µM and the IC50 (HEK293 [4]) was > 100 µM.

In the case of Nc1n[nH]c2nc3c(ccc4ccccc43)cc12, the IC50 (DU-145) is reported as > 100 µM, the IC50 (MDA-MB-231) is reported as > 100 µM and the IC50 (MCF7) is reported as 73.6 µM. The IC50 (PC-3) was 59.7 µM, the IC50 (LN-229) was 54.3 µM and the IC50 (A2780) was 13.5 µM. For the same compound, the IC50 (HCT-116 [1]) was 76.1 µM, the IC50 (HCT-15 [2]) was 68.6 µM and the IC50 (HT-29) was 98.7 µM. The IC50 (LoVo [3]) was 80.6 µM and the IC50 (HEK293 [4]) was > 100 µM.
